Among the data in ChEMBL document CHEMBL5532647, “Design, synthesis, ADME and biological evaluation of benzylpiperidine and benzylpiperazine derivatives as novel reversible monoacylglycerol lipase (MAGL) inhibitors” (Eur J Med Chem, 2024) are inhibition and IC50 values, retold here.

Calls of active or inactive are those of the source. The calls are words filed in the database; no cut-off is given here.

The target in assay [1] is T1, Monoglyceride lipase (Homo sapiens) (UniProt Q99685).
T1 sequence (whole entry): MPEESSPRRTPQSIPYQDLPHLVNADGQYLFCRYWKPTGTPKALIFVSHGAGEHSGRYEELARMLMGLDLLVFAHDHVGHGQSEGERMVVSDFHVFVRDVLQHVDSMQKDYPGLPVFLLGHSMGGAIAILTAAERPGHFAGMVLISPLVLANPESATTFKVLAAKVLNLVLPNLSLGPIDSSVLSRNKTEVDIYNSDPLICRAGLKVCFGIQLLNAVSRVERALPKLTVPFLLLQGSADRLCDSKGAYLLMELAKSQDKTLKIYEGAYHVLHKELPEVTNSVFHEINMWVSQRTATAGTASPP
The assay can be described thus: Reversible inhibition of human recombinant MAGL using 4-nitrophenylacetate as substrate incubated for 15 mins in presence of DTT by microplate reader analysis. The method in brief:
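Human recombinant MAGL (11 ng/well) in 10 mM Tris, pH 7.2, with 1 mM EDTA and 0.1 mg/mL BSA, at room temperature. Compound plus 4-NPA incubated 15 min with 10 μM DTT before enzyme addition. Compound final 320–0.02 nM. Absorbance at 405 nm after 30 min, blank-subtracted. IC50 from sigmoidal dose–response fit.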

For assay [2], the target named is T1, Monoglyceride lipase (Homo sapiens). Briefly: Reversible inhibition of human recombinant MAGL using 4-nitrophenylacetate as substrate at 8 nM incubated for 15 mins by microplate reader analysis. The method in brief: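 Human recombinant MAGL (880 ng in Tris buffer, pH 7.2) incubated 60 min at room temperature with compound at 320 nM in the mixture, then diluted 40-fold in buffer. After 15 min, reaction started with 4-NPA 500 μM (stock added). Activity read at 405 nm after 30 min. Undiluted comparison run at 320 nM and 8 nM.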

For assay [3], the target named is T2, Fatty-acid amide hydrolase 1 (Homo sapiens) (UniProt O00519).
T2 sequence (whole entry): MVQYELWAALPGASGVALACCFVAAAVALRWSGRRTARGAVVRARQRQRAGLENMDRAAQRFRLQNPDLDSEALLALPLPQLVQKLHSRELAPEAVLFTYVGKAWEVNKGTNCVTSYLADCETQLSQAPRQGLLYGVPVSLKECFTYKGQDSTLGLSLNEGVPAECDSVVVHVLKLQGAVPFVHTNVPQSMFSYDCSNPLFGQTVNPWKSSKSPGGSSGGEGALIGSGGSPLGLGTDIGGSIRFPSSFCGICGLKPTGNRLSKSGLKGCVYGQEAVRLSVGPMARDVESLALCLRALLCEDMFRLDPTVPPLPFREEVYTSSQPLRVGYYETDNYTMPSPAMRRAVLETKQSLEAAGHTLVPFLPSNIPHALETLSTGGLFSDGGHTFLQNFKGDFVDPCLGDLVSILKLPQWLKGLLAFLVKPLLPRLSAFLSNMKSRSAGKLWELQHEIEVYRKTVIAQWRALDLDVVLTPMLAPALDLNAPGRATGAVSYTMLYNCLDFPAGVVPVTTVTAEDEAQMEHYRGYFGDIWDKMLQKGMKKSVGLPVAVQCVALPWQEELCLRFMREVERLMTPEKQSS
Briefly: Inhibition of FAAH in human U-937 cells at 10 uM preincubated with compound for 15 mins followed by 2-OG addition and measured after 15 mins by scintillation liquid counter analysis. Type of assay: cell-based. The note with it: time 30.0 min.

Another assay deals with T3, Monoglyceride lipase (Homo sapiens, UniProt Q99685).
T3 sequence (Q99685 whole entry): T1 sequence (whole entry)
The assay can be described thus: Reversible inhibition of MAGL in human U-937 cells using 2-oleoylglycerol as substrate preincubated with compound for 30 mins followed by substrate addition and measured after 5 mins. Type of assay: cell-based. The method in brief:
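Intact U937 cells co-incubated with compound for 30 min. Then 10 μM 2-oleoylglycerol plus 1.0 nM [3H]2-OG tracer added for a further 5 min at 37 °C. JZL-184 (1 μM) served as full-inhibition control. Two independent experiments in triplicate. IC50 given as mean (95% CI).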

Assay [4] concerns the target T4, Monoacylglycerol lipase ABHD6 (Homo sapiens) (UniProt Q9BV23).
T4 sequence (whole entry): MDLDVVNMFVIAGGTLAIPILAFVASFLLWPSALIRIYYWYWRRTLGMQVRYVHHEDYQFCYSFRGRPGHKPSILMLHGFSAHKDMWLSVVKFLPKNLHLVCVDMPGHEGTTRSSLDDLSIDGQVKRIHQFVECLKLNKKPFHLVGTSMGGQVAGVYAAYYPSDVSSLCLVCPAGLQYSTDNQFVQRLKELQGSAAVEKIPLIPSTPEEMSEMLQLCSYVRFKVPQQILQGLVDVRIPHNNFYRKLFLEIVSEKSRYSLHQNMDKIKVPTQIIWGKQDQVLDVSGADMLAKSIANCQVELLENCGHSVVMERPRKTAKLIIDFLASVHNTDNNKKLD
The assay can be described thus: Inhibition of human ABHD6 transfected in HEK293 cells at 10 uM preincubated with compound for 30 mins followed by 2-OG addition and measured after 5 mins by liquid scintillation spectroscopy. In kind it is cell-based. Conditions: time 35.0 min. In short, it runs like this:
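Homogenates (40 μg) of HEK293 cells stably transfected with hABHD6 or hABHD12. Compound 10 μM preincubated 30 min at 37 °C, 500 rpm, in Tris/EDTA buffer with 0.1% fatty acid-free BSA, pH 7.6. Controls: WWL70 10 μM or THL 20 μM; DMSO vehicle. 2-OG 10 μM added for 5 min at 37 °C. Stopped with ice-cold CHCl3:MeOH; aqueous phase counted. No-enzyme blanks used; non-transfected HEK293 hydrolysis subtracted.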

Assay [5] concerns the target T5, Monoglyceride lipase (Mus musculus) (UniProt O35678).
T5 sequence (whole entry): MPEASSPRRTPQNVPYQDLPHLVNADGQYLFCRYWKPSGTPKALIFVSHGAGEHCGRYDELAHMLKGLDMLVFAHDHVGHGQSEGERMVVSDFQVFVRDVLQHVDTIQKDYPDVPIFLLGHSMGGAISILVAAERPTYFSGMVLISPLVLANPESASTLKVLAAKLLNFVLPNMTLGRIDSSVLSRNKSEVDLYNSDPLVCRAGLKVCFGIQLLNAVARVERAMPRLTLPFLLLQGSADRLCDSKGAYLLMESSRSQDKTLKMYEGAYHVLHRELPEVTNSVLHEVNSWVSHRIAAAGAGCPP
Briefly: Reversible inhibition of mouse brain MAGL at 10 uM incubated with compound for 25 mins by TAMRA-FP probe based SDS-PAGE analysis. In kind it is tissue-based. In short, it runs like this: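 Mouse brain membranes (2 mg/mL final, in PBS) preincubated 25 min at 25 °C with test compound (10 μM final) or DMSO vehicle. Controls: JZL-184, URB597 4 μM, WWL70 10 μM, THL, MAFP 5 μM. TAMRA-FP 125 nM final added for 5 min at 25 °C. Reaction stopped with Laemmli buffer, 3 min at 25 °C then 10 min at 90 °C. Separation by 10% SDS-PAGE, fluorescence scanning, three independent experiments.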

As to `O=C(c1cc(O)ccc1F)N1CCN(Cc2cccc(Sc3cc(C(F)(F)F)ccn3)c2)CC1`, the inhibition result in assay [1], in assay [3] and in assay [4] was “inactive” each time. For the same molecule, the inhibition result in assay [2] and in assay [5] was “Active” in each case. On Monoglyceride lipase, the IC50 amounted to 489 nM.

In the case of `O=C(c1cccc(O)c1)N1CCC(Cc2cccc(Sc3cc(C(F)(F)F)ccn3)c2)CC1`, the inhibition entry in assay [1], in assay [3] and in assay [4] was “inactive” each time. In addition, the inhibition entry in assay [2] and in assay [5] was “Active” each time. Moreover, the IC50 at Monoglyceride lipase stood at 197 nM.

Take `O=C(c1cc(O)ccc1F)N1CCC(Cc2cccc(Sc3cc(C(F)(F)F)ccn3)c2)CC1`: the inhibition result in assay [1], in assay [3] and in assay [4] was “inactive” each time. In addition, the inhibition result in assay [2] and in assay [5] was “Active” throughout. Besides, the half-inhibitory concentration (IC50) at Monoglyceride lipase was 199 nM.

Take `O=C(c1cccc(O)c1)N1CCC(Cc2ccc(F)c(Sc3cc(C(F)(F)F)ccn3)c2)CC1`: the inhibition result in assay [1], in assay [3] and in assay [4] was “inactive” each time. For the same molecule, the inhibition entry in assay [2] and in assay [5] was “Active” throughout. At Monoglyceride lipase, the half-maximal inhibitory concentration (IC50) came to 193 nM.

What is called IC50 is the point on the concentration scale where inhibition reaches its midpoint.
